What was measured:
Format in all cases: functional
[1] = system: Pseudomonas aeruginosa; assay: Antibacterial activity against Pseudomonas aeruginosa ATCC 27853 after 16 to 18 hrs by microbroth dilution method
Method in brief: (§1)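 Broth microdilution in Mueller–Hinton broth following CLSI recommendations. Strains came from ATCC or CCUG collections or the authors' clinical isolates. Compounds were dissolved in DMSO as a 100 mg/ml stock and then diluted in culture medium. Inoculum was 5 × 10⁴ CFU/well. MIC was read after 16–18 h incubation at 35–37 °C.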

[2] = system: Aeromonas hydrophila; assay: Antibacterial activity against Aeromonas hydrophila ATCC 7966 after 16 to 18 hrs by microbroth dilution method; method in brief: as §1
[3] = system: Bacillus subtilis; assay: Antibacterial activity against Bacillus subtilis ATCC 6633 after 16 to 18 hrs by microbroth dilution method; method in brief: as §1
[4] = system: Enterococcus faecalis; assay: Antibacterial activity against Enterococcus faecalis ATCC 19433 after 16 to 18 hrs by microbroth dilution method; method in brief: as §1
[5] = system: Staphylococcus epidermidis; assay: Antibacterial activity against Staphylococcus epidermidis ATCC 14990 after 16 to 18 hrs by microbroth dilution method; method in brief: as §1
[6] = system: Escherichia coli; assay: Antibacterial activity against Escherichia coli CCUGT after 16 to 18 hrs by microbroth dilution method; method in brief: as §1
[7] = system: Klebsiella pneumoniae; assay: Antibacterial activity against Klebsiella pneumoniae ATCC 13833 after 16 to 18 hrs by microbroth dilution method; method in brief: as §1
[8] = system: Streptococcus pyogenes; assay: Antibacterial activity against Streptococcus pyogenes ATCC 12344 after 16 to 18 hrs by microbroth dilution method; method in brief: as §1
[9] = system: Acinetobacter baumannii; assay: Antibacterial activity against Acinetobacter baumannii ATCC 17978 after 16 to 18 hrs by microbroth dilution method; method in brief: as §1
[10] = system: Elizabethkingia meningoseptica; assay: Antibacterial activity against Elizabethkingia meningoseptica CCUG 4310 after 16 to 18 hrs by microbroth dilution method; method in brief: as §1
[11] = system: Enterobacter cloacae; assay: Antibacterial activity against penicillin/CEPH/carbapenem/aminoglycoside/fluoroquinolone-resistant Enterobacter cloacae VA-417/02 after 16 to 18 hrs by microbroth dilution method
Method in brief: (§2)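 Broth microdilution MIC per CLSI in Mueller–Hinton broth. Inoculum 5 × 10⁴ CFU/well. Compounds dissolved in DMSO at 100 mg/ml, then diluted in culture medium. Plates incubated 16–18 h at 35–37 °C before reading the MIC. Strains were taken from ATCC or CCUG collections or from the authors' clinical isolate collection.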

[12] = system: Pseudomonas aeruginosa; assay: Antibacterial activity against penicillin/expanded-spectrum cephalosporin/carbapenem/monobactam/aminoglycoside/fluoroquinolone-resistant Pseudomonas aeruginosa VR-143/97 after 16 to 18 hrs by microbroth dilution method; method in brief: as §2
[13] = system: Klebsiella pneumoniae; assay: Antibacterial activity against penicillin/expanded-spectrum cephalosporin/carbapenem/aminoglycoside/fluoroquinolone/trimethoprim/sulfamethoxazole-resistant Klebsiella pneumoniae 7023 after 16 to 18 hrs by microbroth dilution method; method in brief: as §2
[14] = system: Acinetobacter baumannii; assay: Antibacterial activity against penicillin/expanded-spectrum cephalosporin/carbapenem/aztreonam/aminoglycoside/fluoroquinolone/fosfomycin/trimethoprim/sulfamethoxazole-resistant Acinetobacter baumannii AC-54/97 after 16 to 18 hrs by microbroth dilution method; method in brief: as §2
[15] = system: Achromobacter xylosoxidans; assay: Antibacterial activity against penicillin/expanded-spectrum cephalosporin/carbapenem/aminoglycoside-resistant Achromobacter xylosoxidans AX 22 after 16 to 18 hrs by microbroth dilution method; method in brief: as §2
[16] = system: Stenotrophomonas maltophilia; assay: Antibacterial activity against penicillin/expanded-spectrum cephalosporin/carbapenem/monobactam/aminoglycoside/trimethoprim/sulfamethoxazole/fosfomycin-resistant Stenotrophomonas maltophilia 634/08 after 16 to 18 hrs by microbroth dilution method; method in brief: as §2
[17] = system: Pseudomonas aeruginosa; assay: Antibacterial activity against penicillin/expanded-spectrum cephalosporin/carbapenem/aminoglycoside-resistant Pseudomonas aeruginosa 101/1477 after 16 to 18 hrs by microbroth dilution method; method in brief: as §2
[18] = system: Alcaligenes faecalis; assay: Antibacterial activity against expanded-spectrum cephalosporin/carbapenem/monobactam-resistant Alcaligenes faecalis 424/98 after 16 to 18 hrs by microbroth dilution method; method in brief: as §2

SMILES | MIC [1] [µg/mL] | MIC [2] [µg/mL] | MIC [3] [µg/mL] | MIC [4] [µg/mL] | MIC [5] [µg/mL] | MIC [6] [µg/mL] | MIC [7] [µg/mL] | MIC [8] [µg/mL] | MIC [9] [µg/mL] | MIC [10] [µg/mL] | MIC [11] [µg/mL] | MIC [12] [µg/mL] | MIC [13] [µg/mL] | MIC [14] [µg/mL] | MIC [15] [µg/mL] | MIC [16] [µg/mL] | MIC [17] [µg/mL] | MIC [18] [µg/mL]
C=C(C)CNC(=N)NCCCCCCCCNCCCCCCCCNC(=N)N.O=C(O)C(F)(F)F.O=C(O)C(F)(F)F.O=C(O)C(F)(F)F | > 256 | > 256 | 64 | 256 | 64 | 128 | 256 | 16 | > 256 | > 256 | – | – | – | – | – | – | – | –
N=C(N)NCCCCCCCCNCCCCCCCCNC(=N)NCc1ccccc1.O=C(O)C(F)(F)F.O=C(O)C(F)(F)F.O=C(O)C(F)(F)F | 64 | 64 | 4 | 16 | 4 | 8 | 16 | 1 | 64 | – | – | – | – | – | – | – | – | –
C#CCNC(=N)NCCCCCCCCNCCCCCCCCNC(=N)N.O=C(O)C(F)(F)F.O=C(O)C(F)(F)F.O=C(O)C(F)(F)F | 256 | 256 | 4 | 16 | 4 | 16 | 32 | 2 | 128 | > 256 | – | – | – | – | – | – | – | –
N=C(NCCCCCCCCNCCCCCCCCNC(=N)NCC1CC1)NCC1CC1.O=C(O)C(F)(F)F.O=C(O)C(F)(F)F.O=C(O)C(F)(F)F | > 256 | > 256 | > 256 | > 256 | > 256 | > 256 | > 256 | > 256 | > 256 | > 256 | – | – | – | – | – | – | – | –
N=C(N)NCCCCCCNCCCCCCNC(=N)NCC1CC1.O=C(O)C(F)(F)F.O=C(O)C(F)(F)F.O=C(O)C(F)(F)F | > 256 | > 256 | > 256 | 16 | 256 | > 256 | 256 | 32 | > 256 | > 256 | – | – | – | – | – | – | – | –
N=C(NCCCCCCCCN1CCCCCCCCNC(=N)NC1=O)NCC1CC1.O=C(O)C(F)(F)F.O=C(O)C(F)(F)F | > 256 | – | 4 | 32 | 8 | – | 128 | 32 | 64 | – | – | – | – | – | – | – | – | –
C/C=C/CNC(=N)NCCCCCCCCN1CCCCCCCCNC(=N)NC1=O.O=C(O)C(F)(F)F.O=C(O)C(F)(F)F | 256 | 64 | 4 | 8 | 4 | 64 | 32 | 2 | 32 | 128 | – | – | – | – | – | – | – | –
N=C(NCCCCCCCCN1CCCCCCCCNC(=N)NC1=O)NCC1CCC1.O=C(O)C(F)(F)F.O=C(O)C(F)(F)F | > 256 | 64 | 4 | 8 | 4 | 64 | 32 | 2 | 32 | 256 | – | – | – | – | – | – | – | –
C=C(C)CNC(=N)NCCCCCCCCN1CCCCCCCCNC(=N)NC1=O.O=C(O)C(F)(F)F.O=C(O)C(F)(F)F | 8 | 4 | 0.5 | 1 | 0.5 | 0.5 | 1 | 0.5 | 8 | 32 | 1 | 8 | 1 | 4 | 8 | 4 | 8 | 4
C=CCNC(=N)NCCCCCCCCN1CCCCCCCCNC(=N)NC1=O.O=C(O)C(F)(F)F.O=C(O)C(F)(F)F | > 256 | – | 1 | 128 | 16 | – | 128 | 4 | 64 | – | – | – | – | – | – | – | – | –
